Data on 19 molecules can be found in ChEMBL document CHEMBL4819107, “Substituted N-(4-amino-2-chlorophenyl)-5-chloro-2-hydroxybenzamide analogues potently inhibit respiratory syncytial virus (RSV) replication and RSV infection-associated inflammatory responses” (Bioorg Med Chem, 2021).

Series [1] concerns Respiratory syncytial virus. In words: Antiviral activity against RSV infected in human A549 cells assessed as reduction in viral titer at 10 uM incubated for 15 hrs by immunostaining analysis. It is filed as functional. The gist of the method:
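RSV long strain (propagated in HEp-2, sucrose-gradient purified) infected A549 cells at MOI 1 for 2 h. Inoculum removed, then compound at 10 μM for 15 h. Progeny virus titred by immunostaining in HEp-2 cells with biotin-conjugated goat anti-RSV antibody. Log reduction = log10 mean titer of vehicle-treated cells minus log10 mean titer with compound.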

In series [2] the test system is A549. The experiment in a line: Antiinflammatory activity against in human A549 cells transfected with PRDIII-I-Luc and IRF-3-Luc assessed as reduction in RSV-induced IRF3 activation at 10 uM incubated for 15 hrs by luciferase reporter gene assay. It is filed as functional, cell-based. An outline of the steps:
(§1)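 A549 cells transfected in triplicate with luciferase plasmids, either NF-κB-Luc or IRF-3-site reporters. At 20 h post-transfection, infected with RSV (MOI 1). Virus removed at 2 h, then 10 μM compound added for 15 h. Cells then harvested and lysed for luciferase activity.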
A general note: Reporter assays use an easily measured gene product as a stand-in for the process of interest.

In series [3] the test system is A549. The experiment in a line: Antiinflammatory activity against in human A549 cells transfected with NF-kappaB-Luc assessed as reduction in RSV-induced NF-kappaB activation at 10 uM incubated for 15 hrs by luciferase reporter gene assay. The format is functional, cell-based. The gist of the method:
as §1

The subject of series [4] is A549. In words: Antiinflammatory activity against in human A549 cells assessed as reduction in RSV-induced IRF3 mRNA expression at 10 uM incubated for 4 hrs by qRT-PCR analysis. It is filed as functional, cell-based. (In general: Real-time PCR tracks product formation cycle by cycle.)
Series [5] concerns A549. In words: Antiinflammatory activity against in human A549 cells assessed as reduction in RSV-induced NF-kappaB mRNA expression at 10 uM incubated for 4 hrs by qRT-PCR analysis. It is filed as functional, cell-based.
The subject of series [6] is A549. The experiment in a line: Cytotoxicity against human A549 cells assessed as reduction in cell viability incubated for 15 hrs by trypan blue assay. The note with it: a549, 15 h.
In series [7] the test system is SAEC. In words: Antiinflammatory activity against in human SAEC cells assessed as reduction in RSV-induced MIP-1beta production at 10 uM incubated for 4 hrs by immunoassay. The format is functional, cell-based. An outline of the steps:
(§2)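 Primary small airway epithelial cells infected with RSV long strain at MOI 5. Virus removed at 2 h, then 10 μM compound added. Supernatant collected 4 h post-treatment. Cytokines/chemokines quantified with a multiplex human profiling bead kit (Bio-Plex).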

Series [8] has as its system SAEC. The experiment in a line: Antiinflammatory activity against in human SAEC cells assessed as reduction in RSV-induced IL-6 production at 10 uM incubated for 4 hrs by immunoassay. It is filed as functional, cell-based. An outline of the steps:
as §2

The subject of series [9] is SAEC. The experiment in a line: Antiinflammatory activity against in human SAEC cells assessed as reduction in RSV-induced TNF-alpha production at 10 uM incubated for 4 hrs by immunoassay. The format is functional, cell-based. The gist of the method: as §2
The subject of series [10] is Respiratory syncytial virus. In words: Antiviral activity against RSV infected in human A549 cells assessed as reduction in viral RNA at 10 uM measured upto 24 hrs by qRT-PCR analysis. The note with it: time hrs <=24. It is filed as functional, organism-based. The gist of the method:
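A549 cells infected with RSV (MOI 1), then given 10 μM compound. RSV genome copies in cells quantified by RT-qPCR at 6, 15 and 24 h post-treatment. A fusion inhibitor served as a reference control.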

Series [11] deals with Respiratory syncytial virus. The experiment in a line: Antiviral activity against RSV infected in human A549 cells assessed as reduction in viral genome copies at 10 uM measured after 15 hrs by RT-qPCR analysis.

Activity calls are given as the source filed them. No cut-off for these calls is given here.

By CC50 is commonly meant the concentration giving 50% cytotoxicity.

In the case of `O=C(Nc1ccc(N2CCOCC2)cc1Cl)c1cc(Cl)ccc1O`, in [1], the “log(activity)” value is on record as 1.74. In addition, the inhibition result in series [2], in [3], in series [4] and in [5] was “Active” throughout. For the same molecule, the CC50 in series [6] was 89.9 µM.
As for `CCCCCCC(C)Nc1ccc(NC(=O)c2cc(Cl)ccc2O)c(Cl)c1` (centres undefined), the “log(activity)” value in series [1] is reported as 1.16. Also, the CC50 in [6] is 18.6 µM.
With `O=C(Nc1ccc(NCc2cc(C(F)(F)F)cc(C(F)(F)F)c2)cc1Cl)c1cc(Cl)ccc1O`, in [1], the “log(activity)” value was determined as 2.59. In addition, the CC50 in [6] amounted to 22.9 µM.
`O=C(Nc1ccc(NCc2cccnc2)cc1Cl)c1cc(Cl)ccc1O`: the “log(activity)” value in series [1] amounted to 0.54. Moreover, the inhibition entry in [2], in series [3], in series [4], in series [5], in series [7] and in series [8] was “inactive” in each case. Further, the inhibition result in series [9] was “inactive”.
Consider `CS(=O)(=O)CCCn1c(Cn2c(=O)n(CC(F)(F)F)c3ccncc32)cc2cc(Cl)ccc21`, for which, in series [10], the inhibition result was “Active”. Further, the inhibition result in series [11] is “inactive”.
As for `Nc1ccc(NC(=O)c2cc(Cl)ccc2O)c(Cl)c1`, the “log(activity)” value in [1] is listed as -0.01.
As for `CCCNc1ccc(NC(=O)c2cc(Cl)ccc2O)c(Cl)c1`, in [1], the “log(activity)” value stood at 1.82. In addition, the inhibition result in series [2], in series [3], in series [4], in series [5] and in series [7] was “Active” in each case. For the same molecule, in series [6], the CC50 worked out at 69.7 µM.
With `CCCN(CCC)c1ccc(NC(=O)c2cc(Cl)ccc2O)c(Cl)c1`, the “log(activity)” value in series [1] was 1.91. For the same molecule, the inhibition result in [2], in [3], in [4], in series [5] and in [9] was “Active” each time. Moreover, in [6], the CC50 was 323 µM.
As to `CC(C)Nc1ccc(NC(=O)c2cc(Cl)ccc2O)c(Cl)c1`, in series [1], the “log(activity)” value stood at 1.88. For the same molecule, the inhibition result in series [2], in series [3], in series [4] and in series [5] was “Active” throughout. Further, the CC50 in [6] is 82.7 µM.
Consider `O=C(Nc1ccc(NCC2CCNCC2)cc1Cl)c1cc(Cl)ccc1O`, for which the “log(activity)” value in [1] is listed as -0.07.
Take `CCCC(C)(C)Nc1ccc(NC(=O)c2cc(Cl)ccc2O)c(Cl)c1`: the “log(activity)” value in [1] turned out to be 1.81. Besides, in series [6], the CC50 was 23.7 µM.
Take `O=C(Nc1ccc(NCCCO)cc1Cl)c1cc(Cl)ccc1O`: in [1], the “log(activity)” value is listed as -0.16.
As to `O=C(Nc1ccc(NCC2CCCC2)cc1Cl)c1cc(Cl)ccc1O`, in series [1], the “log(activity)” value turned out to be 1.42. Moreover, the CC50 in series [6] came out at 141 µM.
For `O=C(Nc1ccc(NCc2ccccc2)cc1Cl)c1cc(Cl)ccc1O` the same measures were 1.53 and 81.3 µM.
For `O=C(Nc1ccc(NC2CCCC2)cc1Cl)c1cc(Cl)ccc1O`, the “log(activity)” value in [1] is listed as 1.44.
In the case of `O=C(Nc1ccc(NCc2ccc(F)cc2)cc1Cl)c1cc(Cl)ccc1O`, the “log(activity)” value in series [1] is 1.54.
Turning to `CC(C)(C)OC(=O)N1CCC(CNc2ccc(NC(=O)c3cc(Cl)ccc3O)c(Cl)c2)CC1`, the “log(activity)” value in [1] is recorded as 1.53.
As for `CC(=O)Nc1ccc(NC(=O)c2cc(Cl)ccc2O)c(Cl)c1`, in series [1], the “log(activity)” value is listed as 0.09.
The same measure, in the same setting: in the case of `O=C(Nc1ccc(N2CCCC2)cc1Cl)c1cc(Cl)ccc1O` it was 1.51.
